According to ChEMBL document CHEMBL4414599, “Selective Phenylimidazole-Based Inhibitors of the Mycobacterium tuberculosis Proteasome” (J Med Chem, 2019):

What was measured:
[1] = Solubility of the compound; format: physicochemical
[2] = biological target: T1, Proteasome subunit beta type-8 (Homo sapiens, UniProt P28062); assay: Inhibition of human 20S proteasome subunit beta-5i using Ac-ANW-AMC as substrate and measured every 30 secs for 30 mins by microtiter plate assay; conditions: for inhibition (INH): human, 0.5 h
T1 sequence (P28062 whole entry): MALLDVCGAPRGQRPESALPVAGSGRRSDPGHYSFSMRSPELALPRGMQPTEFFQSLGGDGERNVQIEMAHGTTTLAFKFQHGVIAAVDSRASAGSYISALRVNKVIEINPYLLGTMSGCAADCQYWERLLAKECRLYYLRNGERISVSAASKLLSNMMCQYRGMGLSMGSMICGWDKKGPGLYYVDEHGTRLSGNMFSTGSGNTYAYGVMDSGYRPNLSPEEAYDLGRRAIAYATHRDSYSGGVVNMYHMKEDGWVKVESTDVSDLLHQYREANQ
In short: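 Human immunoproteasome (i-20S) run in HEPES pH 7.5 buffer with EDTA and BSA, substrate Ac-ANW-AMC at 15 µM, 25 °C. Inhibitor given as a three-fold dilution series, DMSO under 0.5% final. Fluorescence 340/460 nm followed every 30 s for 30 min. IC50 fitted from rates against log inhibitor concentration; triplicate, at least three independent experiments.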

[3] = biological target: T2, Proteasome Macropain subunit MB1 (Homo sapiens, UniProt P28074); assay: Inhibition of human 20S proteasome beta-5c subunit using Suc-LLVY-AMC as substrate and measured every 30 secs for 30 mins by microtiter plate assay; conditions: for inhibition (INH): human, 0.5 h
T2 sequence (P28074 whole entry): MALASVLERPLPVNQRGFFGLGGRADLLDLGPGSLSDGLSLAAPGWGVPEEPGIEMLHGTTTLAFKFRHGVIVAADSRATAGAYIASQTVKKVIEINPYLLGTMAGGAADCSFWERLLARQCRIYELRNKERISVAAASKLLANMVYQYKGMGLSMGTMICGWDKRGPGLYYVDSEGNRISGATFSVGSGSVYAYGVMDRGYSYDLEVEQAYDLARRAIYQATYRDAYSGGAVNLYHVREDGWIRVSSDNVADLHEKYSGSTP
In short: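 Human constitutive 20S, purchased, 0.8 nM in the enzyme solution. Buffer: 20 mM HEPES pH 7.5, 0.5 mM EDTA, 0.1 mg/mL BSA, 0.02% SDS. Suc-LLVY-AMC at 25 µM final, 25 °C, three-fold inhibitor dilutions. Fluorescence 340/460 nm read every 30 s for 30 min. IC50 from a log-concentration rate fit against negative and positive controls; triplicate, at least three independent experiments.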

Row | Compound | solubility [1] | IC50 [2] [µM] | inhibition (INH) [2] | IC50 [3] [µM] | inhibition (INH) [3]
1 | Cc1cc(C(=O)N[C@@H](CC(=O)N2CCCC[C@@H]2C)C(=O)N[C@@H](C)C(=O)NCc2ccc(F)cc2F)no1 | Soluble | 0.026 | Dose-dependent effect | 1.41 | Dose-dependent effect
2 | COc1ccccc1CNC(=O)[C@H](C)NC(=O)[C@H](CC(=O)N1CCC[C@@H]1c1ccccc1)NC(=O)c1cc(C)on1 |  | > 100 | Dose-dependent effect | > 100 | Dose-dependent effect
3 | Cc1cc(C(=O)N[C@@H](CC(=O)N2CCC[C@@H]2c2ccccc2)C(=O)N[C@@H](C)C(=O)NCc2c(F)cccc2F)no1 |  | 20.1 | Dose-dependent effect | > 100 | Dose-dependent effect
4 | Cc1cc(C(=O)N[C@@H](CC(=O)N2CCC[C@@H]2c2ccccc2)C(=O)N[C@@H](C)C(=O)NCc2ccc(F)cc2F)no1 |  | 7.89 | Dose-dependent effect | > 100 | Dose-dependent effect
5 | Cc1cc(C(=O)N[C@@H](CC(=O)N2CCC[C@@H]2c2ccccc2)C(=O)N[C@@H](C)c2ncc(-c3ccccc3F)[nH]2)no1 |  | > 100 |  | > 100 | 
6 | Cc1cc(C(=O)N[C@@H](CC(=O)N2CCC[C@@H]2c2ccccc2)C(=O)N[C@@H](C)c2ncc(-c3ccccc3)[nH]2)no1 |  | > 100 |  | > 100 | 
7 | Cc1cc(C(=O)N[C@@H](CC(=O)N2CCC[C@@H]2c2ccccc2)C(=O)N[C@@H](C)c2ncc(-c3ccc(F)cc3F)[nH]2)no1 |  | > 100 |  | > 100 | 
